Source: PubChem BioAssay (several laboratories)
Sampled rows, rich in hits. Any-hit rate of the full collection: about 2.6%.
ARFGAP1 inhibitor = inhibitors of rat ARFGAP1 GAP activity, primary screen, biochemical, fluorescence polarization, GDP tracer; 360,000 compounds, 0.26% hits; AID 651572, 2012; ADP-ribosylation factor GTPase-activating protein 1 (Rattus norvegicus), Q62848; Arfgap1-stimulated ARF1 GTP hydrolysis, GDP FP detection; inhibition, % at 16.5 µM;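 active = inhibition above a per-plate limit, mean inhibition of low control wells plus 3 SD, cut at about 25% in these data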
Target sequence (Q62848 1-136 limits assumed): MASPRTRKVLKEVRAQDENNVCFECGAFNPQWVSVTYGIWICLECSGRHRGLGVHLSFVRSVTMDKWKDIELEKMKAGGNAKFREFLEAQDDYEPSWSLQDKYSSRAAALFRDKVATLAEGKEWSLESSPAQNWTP
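Repeats: one replicate per compound; assay system: rat Arfgap1 catalytic domain, aa 1-136; times: enzyme reaction 120 min at 25 °C after 20 min preincubation; detection: FP of antibody-bound GDP Alexa 633 tracer, ex 620/em 688 nm; benchmarks: high control wells lacking Arfgap1, low control full reaction with DMSO; reagent: human ARF1(Δ1-17)-GTP substrate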
esBAF inh = Bmi1 luciferase reporter increase in mESCs, primary screen, esBAF inhibitor project, mouse ES cells, Bmi1 luciferase knock-in, single point | 350,000 compounds, 2% hits | 24 h; 100% = twice the neutral-well signal | reporter increase, % at 12.5 µM; in the data active = activation above about 40%;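 also: a rise in the Bmi1 reporter signal indicates esBAF inhibition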
ASAP1 inh = inhibitors of human ASAP1 ArfGAP activity, primary screen, biochemical, fluorescence polarization. inhibition, % at 16.5 µM. ASAP1-stimulated ARF1 GTP hydrolysis, GDP FP detection. AID 624377, 2012. Arf-GAP with SH3 domain, ANK repeat and PH domain-containing protein 1 (Homo sapiens), …. 360,000 compounds, 0.19% hits; in the data active = inhibition above about 25%
Target sequence (Q9ULH1 325-724 limits assumed): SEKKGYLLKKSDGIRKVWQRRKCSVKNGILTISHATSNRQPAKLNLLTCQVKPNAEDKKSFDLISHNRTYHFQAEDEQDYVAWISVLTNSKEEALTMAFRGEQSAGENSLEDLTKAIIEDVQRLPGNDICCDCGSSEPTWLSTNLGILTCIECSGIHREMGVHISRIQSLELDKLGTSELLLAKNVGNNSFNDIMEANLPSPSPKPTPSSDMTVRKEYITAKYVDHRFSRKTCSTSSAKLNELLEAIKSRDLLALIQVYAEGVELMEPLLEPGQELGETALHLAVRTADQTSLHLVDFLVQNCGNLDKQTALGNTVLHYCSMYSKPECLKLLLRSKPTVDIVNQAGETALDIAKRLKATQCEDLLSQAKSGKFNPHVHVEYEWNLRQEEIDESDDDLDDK
SMARCA2 activ = SMARCA2 (BRM) function activators, primary screen, cell-based, luminescence, high throughput; MG213 cells, MMTV-luciferase reporter, dexamethasone, overnight; activation, % at 9.1 µM; 370,000 compounds, 1% hits; AID 652017, 2013; in the data active = activation above about 7.8%
Of the large screens only hits and unclear results are named; the others gave an inactive call.

CC(C)S(=O)(=O)N1CCCC(c2cc(C(=O)Nc3ccc(F)c(Cl)c3)no2)C1 (configuration not stated)	esBAF inh 47.9
O=C(NCC1CCCO1)c1cc(-c2ccccc2F)no1 (configuration not stated)	esBAF inh 56.8
O=C(NCCO)c1ccc2c3n(nc2c1)-c1ccc(Cl)cc1CO3	esBAF inh 68
O=C(Nc1ccc(SC(F)F)cc1)c1ccc2nccnc2c1	esBAF inh 122
O=C(N[C@@H]1CC[C@H](CC(=O)N2CCc3ccccc3C2)O[C@H]1CO)C1CCC1	none (no result: ARFGAP1 inhibitor, ASAP1 inh, SMARCA2 activ)
O=C(Nc1ccc(F)c(Cl)c1)c1cc(C2CCCN(C(=O)CCc3ccccc3)C2)on1 (configuration not stated)	esBAF inh 46.9
O=C(Nc1ccc(OC(F)(F)F)cc1)c1cnc2n(c1=O)CCS2	esBAF inh 48
Cc1[nH]nc(Nc2ccc(C(C)C)cc2)c1[N+](=O)[O-]	esBAF inh 93
CC(=O)Nc1ccc(/C=N/N2CCCCC2)cc1	esBAF inh 62
COc1ccc(S(=O)(=O)Nc2ccc3c(c2)C(=O)N([C@H](C)CO)C[C@H](C)[C@H](CN(C)C(=O)c2ccncc2)OCCCC[C@@H](C)O3)cc1	none (no result: ARFGAP1 inhibitor, ASAP1 inh, SMARCA2 activ)
CC1=CC(C)(C)N=C(Nc2ccc(C)cc2)S1	esBAF inh 46
O=C(O)c1ccc(N/N=C2/CCCc3ccccc32)cc1	esBAF inh 59.2
O=C(NCCc1ccccc1)c1cccc(NC(=O)C2CCC2)c1	esBAF inh 57
CSc1nnc(NC(=O)C2CCCCC2)s1	esBAF inh 45
C[C@H](CO)N1C[C@H](C)[C@H](CN(C)C(=O)Nc2cccc3ccccc23)Oc2ccc(NS(=O)(=O)c3ccc(F)cc3)cc2CC1=O	none (no result: ARFGAP1 inhibitor, ASAP1 inh, SMARCA2 activ)
O=C(Nc1ccccc1)C1=C[C@@H](c2ccc(C(F)(F)F)cc2)C[C@@H](OCCCCO)O1	esBAF inh 50
Cc1cccc(C(=O)Nc2sc(-c3ccccc3)cc2C(=O)O)c1	esBAF inh 68.1
COc1ccc(S(=O)(=O)N(C)C[C@@H]2Oc3c(NC(=O)Nc4ccc(C(F)(F)F)cc4)cccc3C(=O)N([C@@H](C)CO)C[C@@H]2C)cc1	none (no result: ARFGAP1 inhibitor, ASAP1 inh, SMARCA2 activ)
O=C(CSc1nnc(-c2cccnc2)o1)Nc1cccc(F)c1	esBAF inh 61.3
COC(=O)C(Cc1ccc(O)cc1)NC(=O)c1ccc2c(c1)OCCO2 (configuration not stated)	esBAF inh 55
C=CCNC(=O)c1ccccc1NC(=O)Nc1ccccc1	SMARCA2 activ 7.8
c1ccc(CSc2ncnc3c2ncn3C2CCCCO2)cc1 (configuration not stated)	esBAF inh 83.8
C=CCN(C(=O)c1oc2c(Cl)cc(C)cc2c1C)C1CCS(=O)(=O)C1 (configuration not stated)	esBAF inh 64.1
CO[C@@H]1CN(C)C(=O)c2cc(NC(=O)NC(C)C)ccc2OC[C@@H](C)N(Cc2ccccc2)C[C@@H]1C	none (no result: ARFGAP1 inhibitor, ASAP1 inh, SMARCA2 activ)
COc1ccc(/C=N/Nc2nc(C)nc(N)n2)cc1	esBAF inh 55
c1ccc(CSCc2cn3ccsc3n2)cc1	esBAF inh 59
Fc1ccccc1-c1n[nH]c(=S)n1N=Cc1cccc(OCc2ccccc2)c1	none (no result: ARFGAP1 inhibitor, esBAF inh, ASAP1 inh)
O=C(C[C@H]1C=C[C@@H](NS(=O)(=O)c2ccc(F)cc2)[C@H](CO)O1)N1CCC(Cc2ccccc2)CC1	none (no result: ARFGAP1 inhibitor, ASAP1 inh, SMARCA2 activ)
Clc1ccc(-c2nnc(-c3ccccc3)c(-c3ccccc3)n2)cc1	none
O=C(C[C@H]1C[C@H]2c3cc(NC(=O)Nc4ccccc4F)ccc3O[C@H]2[C@@H](CO)O1)NC1CCCC1	none (no result: ARFGAP1 inhibitor, ASAP1 inh, SMARCA2 activ)
O=C(CCN1CCCCC1)NCC[C@@H]1CC[C@H](NS(=O)(=O)c2cccc(F)c2)[C@@H](CO)O1	none (no result: ARFGAP1 inhibitor, ASAP1 inh, SMARCA2 activ)
O=C(NNC(=S)NC(=O)c1ccccc1)c1ccc(O)cc1	none
Cc1cc(C)c(C2C(C#N)=C(N)Oc3n[nH]c(C)c32)cc1CN1CCCC1 (configuration not stated)	SMARCA2 activ 7.9
CCC(=O)NCCc1c[nH]c2ccccc12	none
[O-]/[N+](=C\c1ccccc1)c1ccc(Br)cc1	esBAF inh 75
NC(=O)c1ccccc1NC(=O)COc1ccc2c(c1)OCO2	esBAF inh 48
CC(C)NC(=O)N(C)C[C@H]1Oc2ccc(NC(=O)CCCN(C)C)cc2C(=O)N([C@H](C)CO)C[C@@H]1C	none (no result: ARFGAP1 inhibitor, ASAP1 inh, SMARCA2 activ)
CCCNC(=O)N[C@@H]1CC[C@H](CCn2cc(C3CC3)nn2)O[C@H]1CO	none (no result: ARFGAP1 inhibitor, ASAP1 inh, SMARCA2 activ)
CO[C@@H]1CN(C)C(=O)c2cc(NC(=O)NC3CCCCC3)ccc2OC[C@@H](C)N(CC2CC2)C[C@H]1C	none (no result: ARFGAP1 inhibitor, ASAP1 inh, SMARCA2 activ)
COC(=O)C1C2CC3c4[nH]c5cc(OC)ccc5c4CCN3CC2CC(OC2CCCCO2)C1OC (configuration not stated)	none
CN1C(=O)c2cc(NC(=O)c3cccc(F)c3)ccc2OC[C@H]2O[C@H](CC(=O)NC3CCC3)CC[C@@H]21	none (no result: ARFGAP1 inhibitor, ASAP1 inh, SMARCA2 activ)
C[C@@H]1CN([C@H](C)CO)C(=O)c2cc(NC(=O)CCC(F)(F)F)ccc2O[C@@H](C)CCCCO[C@@H]1CN(C)S(C)(=O)=O	none (no result: ARFGAP1 inhibitor, ASAP1 inh, SMARCA2 activ)
Cc1csc(=N)n1-c1ccc(Cl)cc1	esBAF inh 63
C=CCSc1ncc(-c2ccccc2)cn1	esBAF inh 49.6
CCN(CC)S(=O)(=O)c1ccc2oc(Nc3ccccc3)nc2c1	esBAF inh 70.5
O=C(C[C@H]1C=C[C@H](NS(=O)(=O)c2ccc(F)cc2)[C@H](CO)O1)NC1CCCCC1	none (no result: ARFGAP1 inhibitor, ASAP1 inh, SMARCA2 activ)
C[C@@H]1CN([C@@H](C)CO)C(=O)Cc2cc(NC(=O)CCC(F)(F)F)ccc2O[C@H]1CN(C)Cc1ccncc1	none (no result: ARFGAP1 inhibitor, ASAP1 inh, SMARCA2 activ)
O=c1cc(-c2ccccc2)oc2cc(O)ccc12	esBAF inh inconclusive
O=C(COC(=O)C1CC2CCCC(C1)C2=O)Nc1ccc(F)c(Cl)c1 (configuration not stated)	none
C[C@H](CO)N1C[C@H](C)[C@H](CN(C)CC2CC2)OCCCC[C@H](C)Oc2ccc(NC(=O)Nc3ccc4c(c3)OCO4)cc2C1=O	none (no result: ARFGAP1 inhibitor, ASAP1 inh, SMARCA2 activ)
CCOc1ccc(OCc2ccc(C(=O)N(CC)CC)cc2)cc1	esBAF inh 78.5
C[C@@H]1CN([C@H](C)CO)C(=O)c2cc(NS(=O)(=O)c3cccs3)ccc2O[C@@H](C)CCCCO[C@@H]1CN(C)CC1CCCCC1	none (no result: ARFGAP1 inhibitor, ASAP1 inh, SMARCA2 activ)
Cc1nn(-c2nc3ccccc3s2)c(N)c1-c1ccccc1	esBAF inh 94.6
CCOC(=O)C1=C(C)NC(=O)NC1C (configuration not stated)	none
CC(=O)NCCNc1nc2cc(-c3ccc(C)cc3)sc2c(=O)n1C	esBAF inh 53.5
CC(=O)N(C)C[C@@H]1Oc2ncc(C#Cc3ccccc3)cc2C(=O)N([C@@H](C)CO)C[C@@H]1C	none (no result: ARFGAP1 inhibitor, ASAP1 inh, SMARCA2 activ)
Cc1ccc(OCc2cc(C(=O)N3CCCCCCC3)no2)cc1C	none
COc1ccc(C(=O)c2ccc(Br)cc2)cc1	esBAF inh 55
O=C(Nc1ccc(Nc2ccccc2)cc1)c1ccc(Br)o1	esBAF inh 57
O=C(COC(=O)c1ccccc1)NCC1CCCO1 (configuration not stated)	esBAF inh 49.0
COC(=O)c1cccc(NC(=O)Nc2ccc(Cl)c(Cl)c2)c1	esBAF inh 71.1
Cc1nc2ccc(N=NC3=C(O)CC(C)(C)CC3=O)cc2s1	esBAF inh 49
CO[C@H]1CN(C)C(=O)c2cc(NC(=O)Nc3ccccc3)ccc2OC[C@H](C)N(C(=O)CN(C)C)C[C@@H]1C	none (no result: ARFGAP1 inhibitor, ASAP1 inh, SMARCA2 activ)
CCCNC(=O)N1C[C@@H]2[C@H](c3ccccc31)[C@H](CO)N2C(=O)NC(C)C	none (no result: ARFGAP1 inhibitor, ASAP1 inh, SMARCA2 activ)
